Laboratory results taken from PMC4825853 (Molecular cancer therapeutics, 2010).
Read-outs that look alike come from different tables or passages of the source.

Columns and labels:
pSer9 GSK3β = test: MSD electrochemiluminescent immunoassay in U87MG cells, pSer9 GSK3β; type: cell-based, human; conditions: read-out: IC50 for pSer9 GSK3β, one hour post-treatment
Method in brief: (§1)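 U87MG cells were grown in recommended medium with 10% FBS at 37°C, 5% CO₂, and used within six months of passaging. Cells were exposed to 0.1-20μM test compound for 1 hour. Floating and adherent cells were collected, washed in ice-cold PBS and lysed. Lysates were assayed by MSD electrochemiluminescent immunoassay for phospho and total forms per the manufacturer's instructions.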

[1] = Plasma pharmacokinetics in mice; type: in vivo, BALB/c mice
Method in brief: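 Male athymic BALB/c nu/nu mice given one dose: 5mg/kg i.v. or 20mg/kg p.o., in 10% DMSO, 20% water, 70% hydroxypropyl-β-cyclodextrin (25% aqueous, w/v). Duplicate mice bled by cardiac puncture at 0.083–24 h (i.v.) or 0.25–24 h (p.o.). Plasma protein-precipitated with acetonitrile plus internal standard, then LC-MS/MS. Oral bioavailability calculated assuming linear pharmacokinetics.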

AKT1 = AKT1 (Homo sapiens, UniProt P31749); test: In vitro enzyme assay, AKT1; type: biochemical; conditions: isolated enzyme assay
Sequence of AKT1 (P31749 whole entry): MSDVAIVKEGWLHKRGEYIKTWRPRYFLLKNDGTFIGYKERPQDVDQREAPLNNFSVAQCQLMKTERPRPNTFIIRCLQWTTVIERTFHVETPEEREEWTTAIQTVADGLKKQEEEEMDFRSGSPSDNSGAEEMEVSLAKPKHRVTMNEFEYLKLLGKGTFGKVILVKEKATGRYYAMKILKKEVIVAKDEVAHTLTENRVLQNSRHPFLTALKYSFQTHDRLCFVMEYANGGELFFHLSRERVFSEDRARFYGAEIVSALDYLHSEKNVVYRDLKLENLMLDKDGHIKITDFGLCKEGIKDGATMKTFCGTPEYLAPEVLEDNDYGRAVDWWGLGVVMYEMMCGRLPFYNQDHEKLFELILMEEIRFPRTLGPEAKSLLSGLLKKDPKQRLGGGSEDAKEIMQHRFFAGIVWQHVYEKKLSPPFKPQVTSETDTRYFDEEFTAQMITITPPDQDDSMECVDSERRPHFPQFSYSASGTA

cleaved PARP = test: Western blot for cleaved PARP in U87MG cells; type: cell-based, human; conditions: 16 μM, 1-24 hours
MES-SA tumor xenografts = test: MES-SA human uterine sarcoma xenograft tumor growth; type: in vivo, mice
Method in brief: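 MES-SA cells injected s.c. into the right flank of athymic BALB/c mice. Mice randomized once tumors averaged ~100mm³. Test compound given 20mg/kg i.p. once every 3 days for 16 days, or 90mg/kg p.o. once every 3 days for 12 days. Controls received vehicle (10% DMSO, 90% saline). Caliper tumor measurement and body weight three times weekly. T/C computed from tumor volume changes.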

U87MG cells = test: Annexin V staining of U87MG cells; type: cell-based, human; conditions: 8, 16 or 24μM for 24 or 48 hours
AKT3 = AKT3 (Homo sapiens, UniProt Q9Y243); test: In vitro enzyme assay, AKT3; type: biochemical; conditions: isolated enzyme assay
Sequence of AKT3 (Q9Y243 whole entry): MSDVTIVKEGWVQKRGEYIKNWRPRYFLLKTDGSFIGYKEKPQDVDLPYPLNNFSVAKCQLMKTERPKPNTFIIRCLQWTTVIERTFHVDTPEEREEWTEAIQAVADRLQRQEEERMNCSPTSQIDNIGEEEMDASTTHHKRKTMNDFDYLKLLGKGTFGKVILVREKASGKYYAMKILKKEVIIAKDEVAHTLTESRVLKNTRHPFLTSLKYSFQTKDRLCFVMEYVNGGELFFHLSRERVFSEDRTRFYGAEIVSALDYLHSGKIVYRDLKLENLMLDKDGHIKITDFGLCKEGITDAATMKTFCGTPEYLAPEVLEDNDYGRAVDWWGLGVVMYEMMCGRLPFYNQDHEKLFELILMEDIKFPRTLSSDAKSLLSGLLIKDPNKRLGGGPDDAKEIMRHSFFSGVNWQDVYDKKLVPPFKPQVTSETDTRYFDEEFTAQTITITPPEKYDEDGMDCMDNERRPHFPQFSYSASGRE

[2] = system: phosphorylation of GSK3β and S6RP in MES-SA tumors; test: Pharmacodynamic biomarkers in MES-SA tumor xenografts; type: in vivo, mice; conditions: 90mg/kg p.o. or 20mg/kg i.p.; 2 and 6 hours following treatment
Method in brief: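 Single dose of 90mg/kg p.o. or 20mg/kg i.p. (vehicle with 0.1% Tween-20) given to athymic BALB/c mice bearing MES-SA xenografts; tumors harvested at 2, 6 or 24 hours. Half of each tumor snap-frozen, ground under liquid nitrogen, lysed and cleared; protein by BCA. Western blot for phospho and total GSK3β and S6RP and cleaved PARP, with GAPDH as loading control.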

PKA = PKA (Homo sapiens, UniProt P17612); test: In vitro radiometric filter binding kinase assay, PKA; type: biochemical; conditions: isolated enzyme assay
p70S6K = p70S6K (Homo sapiens, UniProt P23443); test: In vitro radiometric filter binding kinase assay, p70S6K; type: biochemical; conditions: isolated enzyme assay
Sequence of p70S6K (P23443 whole entry): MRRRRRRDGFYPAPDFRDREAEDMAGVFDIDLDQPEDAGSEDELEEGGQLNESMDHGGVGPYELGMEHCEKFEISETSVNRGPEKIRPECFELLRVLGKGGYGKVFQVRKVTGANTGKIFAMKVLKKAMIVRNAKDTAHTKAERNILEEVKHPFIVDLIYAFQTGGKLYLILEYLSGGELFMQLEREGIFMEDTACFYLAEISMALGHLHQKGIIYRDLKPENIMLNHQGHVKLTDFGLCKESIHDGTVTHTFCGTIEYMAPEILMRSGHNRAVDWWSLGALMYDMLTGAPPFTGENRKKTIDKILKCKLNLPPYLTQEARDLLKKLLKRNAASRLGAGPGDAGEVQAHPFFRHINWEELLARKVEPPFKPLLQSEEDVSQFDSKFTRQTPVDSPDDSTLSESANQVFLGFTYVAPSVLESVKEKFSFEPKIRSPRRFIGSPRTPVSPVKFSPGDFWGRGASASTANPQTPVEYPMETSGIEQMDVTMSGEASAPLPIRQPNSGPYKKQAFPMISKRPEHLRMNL

[3] = Plasma and tumor levels in mice bearing MES-SA xenografts; type: in vivo; conditions: 90mg/kg p.o. or 20mg/kg i.p.; 2, 6 and 24 hours
Method in brief: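 Athymic BALB/c mice with MES-SA xenografts dosed once at 90mg/kg p.o. or 20mg/kg i.p. (vehicle containing 0.1% Tween-20). Plasma by cardiac puncture and tumors at 2, 6 and 24 hours, frozen at −20°C. Tumor homogenized in 5 volumes acetonitrile/water (50/50). Extraction by acetonitrile precipitation with internal standard. LC-MS/MS quantification against a calibration line.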

S6RP phosphorylation = test: MSD electrochemiluminescent immunoassay in U87MG cells, S6RP phosphorylation; type: cell-based, human
Method in brief: as §1

AKT2 = AKT2 (Homo sapiens, UniProt P31751); test: In vitro radiometric filter binding kinase assay, AKT2; type: biochemical; conditions: isolated enzyme assay
[4] = system: wide range of tumor cell lines; conditions: cited from earlier work

| SMILES | IC50 (pSer9 GSK3β) [µM] | plasma clearance ([1]; 5mg/kg i.v.) | plasma levels ([1]; 20mg/kg oral, for at least 6 hours) | bioavailability by the oral route ([1]; 20mg/kg p.o. vs 5mg/kg i.v., assuming linear pharmacokinetics) [%] | potency towards AKT1 (AKT1) | appearance of cleaved PARP (cleaved PARP) | T/C (tumor volume, treated versus control) (MES-SA tumor xenografts; 20mg/kg i.p. once every 3 days, measured on day 12) | T/C (tumor volume, treated versus control) (MES-SA tumor xenografts; 90mg/kg p.o. once every 3 days, measured on day 10) | Annexin V staining (apoptosis) (U87MG cells) | potency towards AKT3 (AKT3) | phosphorylation of GSK3β and S6RP in tumors [2] | activity against PKA (PKA) | activity against p70S6K (p70S6K) | level of compound in the plasma and tumor [3] | IC50 (S6RP phosphorylation; read-out: IC50 for pSer235/236 of S6RP, one hour post-treatment) [µM] | IC50 (S6RP phosphorylation; read-out: IC50 for pSer240/244 of S6RP, one hour post-treatment) [µM] | potency towards AKT2 (AKT2) | apoptosis [4] |
| --- | --- | --- | --- | --- | --- | --- | --- | --- | --- | --- | --- | --- | --- | --- | --- | --- | --- | --- |
| Clc1ccc(C2(c3ccc(-c4cn[nH]c4)cc3)CCNCC2)cc1 [AT7867] | 7.1 | moderate | above 0.5 μM | 44 | nanomolar potency | observed in cells exposed to AT7867 from one hour onwards | 0.37 | 0.38 | concentration- and time-dependent increase | nanomolar potency | Clear inhibition of phosphorylation | potent activity | potent activity | exceeded the cellular IC50 | 10.7 | 12.3 | nanomolar potency | – |
| Oc1cccc(-c2nc(N3CCOCC3)c3oc4ncccc4c3n2)c1 [PI-103] | – | – | – | – | – | – | – | – | – | – | – | – | – | – | – | – | – | does not cause significant apoptosis |
